Compounds with a hit are over-represented: about 1% of the library has one in this group of screens.
pCIP destab: p/CIP protein destabilization; Q05BA5; F442A p/CIP-EGFP cells, EGFP fluorescence, 16 h; decrease of EGFP signal, % at 10 µM; 0.01% of 290,000 active;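 active means EGFP signal decrease of at least 30% at 10 µM or well 3 SD below plate mean, unless failing retest; inactive means the rest, including hits failing retest or dose response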
CTSL1 counter: cathepsin L1 inhibition, PFM18AAP counter-screen. recombinant F. hepatica cathepsin L1, Z-Leu-Arg-MCA fluorescence. inhibition, % at 5.96 µM. 0.49% of 300,000 active;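 active means inhibition above the mean of all tested compounds plus 3 SD, set per screening campaign, cut at about 17% in these data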
Arrestin-AP2 inh: blocks beta-arrestin peptide binding to AP2 adaptin; AID 504490; 0.31% of 340,000 active; inhibition, % at 10 µM; FITC-arrestin peptide / GST-AP2 beads, flow cytometry; AP2 beta2 appendage carries R879A mutation;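 active means inhibition above a set limit, near 3 SD of compounds lacking own fluorescence, cut at about 54% in these data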
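Assay system: GST-AP2 R879A bound to glutathione beads, E. coli-expressed; Medium: PBS with 0.05% Tween 20 and 0.1% BSA; Also added: fluorescein-tagged arrestin peptide at 50 nM final; Timing: 12 min plus 1 h, RT; Measured by: flow cytometry, FL1 (488/535 nm); Evaluation: percent drop in bead-associated FITC signal.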
Lipid droplet: hepatic lipid droplet formation modulation; AML12 mouse hepatocytes, oleate lipid droplets, BODIPY imaging; inhibition, % at 6.5 µM; 0.4% of 240,000 active;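 active means lipid droplet intensity inhibited by at least 50%, with more than 500 cells counted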
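Material – AML12 mouse liver cells · Also added – oleate loading, 100 µM · Compound dosing – 6.5 µM single-point dosing · Times – overnight treatment with compound plus oleate · Measured by – fluorescence imaging, 20x objective, two fields per well · Read-out – percent inhibition of filter-corrected integrated lipid droplet intensity per well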
A number is an active result; i = inactive; nt = no result shown.

SMILES | pCIP destab | CTSL1 counter | Arrestin-AP2 inh | Lipid droplet
COCCNC(=O)C(=O)Nc1cc2c3c(c1)C(C)C(=O)N3CCC2 (stereo not drawn) | i | 18 | i | i
CN(CC(=O)N1CCCCCC1)S(=O)(=O)c1ccccc1 | i | i | i | i
CC(=O)N1c2ccc(S(=O)(=O)N3CCCC3C(=O)Nc3ccc(C)cc3)cc2CC1C (stereo not drawn) | i | 19 | i | i
COC(=O)c1ccccc1NC1=C/C(=N\S(=O)(=O)c2ccc(C(=O)O)cc2)c2ccccc2C1=O | i | 47 | i | i
Cc1cc(/C=N/NC(N)=S)c(C)n1-c1cccc(Cl)c1 | i | i | i | i
O=C1NCCN1C(=O)c1cccc(Cl)c1 | i | 19.0 | i | nt
COc1cccc(CNC(=O)Cn2c(=O)oc3ccccc32)c1OC | i | i | i | i
COc1cccc(N=Cc2nc(-c3ccccc3)oc2OC(C)=O)c1 | i | 28.0 | i | i
Cc1cc(NC(=O)C23CC4CC(CC(C4)C2)C3)n[nH]1 | i | 20 | i | i
COc1ccc(-c2cc(C(F)F)n3ncc(C(=O)N4CCN(C)CC4)c3n2)cc1 | i | i | i | i
O=C(NCCCN1CCCC1=O)c1cc2ccccc2o1 | nt | nt | i | nt
COc1ccccc1N(/N=C1\Sc2ccccc2C1=O)C(C)=O | i | 30.4 | i | i
CCn1nc(NS(=O)(=O)c2ccccc2)c2cc3ccc(C)cc3nc21 | i | i | i | i
O=C1C(SCCO)=C(SCCO)C(=O)c2ccccc21 | nt | 78.6 | i | nt
COC(=O)c1ccccc1NC1=C/C(=N\S(=O)(=O)c2cccs2)c2ccccc2C1=O | i | 52 | i | i
CSc1cccc(NC(=O)COc2ccccc2C)c1 | i | i | i | i
COc1ccc(-c2nc(CS(=O)CC(=O)NCCc3ccc(OC)c(OC)c3)c(C)o2)cc1 (stereo not drawn) | i | i | i | i
C/C(=N\NC(N)=O)C1(C)CCCCC1 | i | i | i | i
O=C(O)CCNc1cc(N2CCN(C(=O)c3ccco3)CC2)c2noc3c2c1C(=O)c1ccccc1-3 | i | 22 | i | i
O=C(c1ccccc1)c1coc2c1C(=O)c1ccccc1C2=O | i | 20.4 | i | i
COC(=O)Cc1ccc(NC(=S)Nc2cccc(C)n2)cc1 | i | i | i | i
CCn1cc(C(=O)NCCc2ccccc2)c(=O)c2cc(S(=O)(=O)N3CCCC3)ccc21 | i | 17.2 | i | i
NC(=S)N/N=C/c1ccc(-c2cccc([N+](=O)[O-])c2)o1 | i | 24.8 | i | nt
CCCn1c(=N)n(CC(=O)c2ccc([N+](=O)[O-])cc2)c2ccccc21 | i | 18.4 | i | i
Cc1ccc(CN2CCN(Cc3cnn(-c4ccc(Cl)cc4)c3)CC2CCO)o1 (stereo not drawn) | i | i | i | i
SMILES | pCIP destab | CTSL1 counter | Arrestin-AP2 inh | Lipid droplet
Cc1ccc2nc(Cl)c(/C=N/NC(=O)[C@H]3C[C@@H]3c3ccccc3)cc2c1 | i | i | i | 105
CC(=O)O[C@H]1C(=O)[C@@]2(C)[C@H]([C@H](OC(=O)c3ccccc3)[C@]3(O)C[C@H](OC(=O)[C@H](O)C(NC(=O)c4ccccc4)c4ccccc4)C(C)=C1C3(C)C)[C@]1(OC(C)=O)CO[C@@H]1C[C@@H]2O (stereo partly drawn) | i | i | i | i
CC(C)CCNc1nc(-c2ccco2)c2c(c1C#N)CCCC2 | i | 19 | i | i
Cc1cc2oc(=O)cc(C)c2cc1NC(=O)CCC(=O)O | i | i | i | i
COc1ccc(COC(=O)NNC(=O)c2ccccc2Cl)cc1 | i | 52.4 | i | i
CCOC(=O)Cc1csc(N/N=C\c2ccc(N(C)C)cc2)n1 | i | 19 | i | i
Cc1ccc(CNc2nc(C)nc3sc4c(c23)CCC4)cc1 | i | i | i | nt
COCCn1c(-c2cccs2)csc1=Nc1cccnc1 | i | 19 | i | i
COc1ccc(-c2n[nH]c3c2CN(C(=O)c2ccc(OC)c(OC)c2)CC3)cc1 | i | 34.0 | i | i
O=C1N/C(=C\c2ccc(O)cc2)C(=O)c2ccccc21 | i | 108.4 | i | nt
Cc1ccc(C(=O)OCC(=O)Nc2cccc(S(=O)(=O)N3CCOCC3)c2)o1 | nt | nt | i | nt

From PubChem
